Published values from different studies.
Lines come from different studies, so protocols differ.
Target: Serine/threonine-protein kinase STK11 (STK11, Homo sapiens, UniProt Q15831)
Residues used in one study (Q15831 1-433): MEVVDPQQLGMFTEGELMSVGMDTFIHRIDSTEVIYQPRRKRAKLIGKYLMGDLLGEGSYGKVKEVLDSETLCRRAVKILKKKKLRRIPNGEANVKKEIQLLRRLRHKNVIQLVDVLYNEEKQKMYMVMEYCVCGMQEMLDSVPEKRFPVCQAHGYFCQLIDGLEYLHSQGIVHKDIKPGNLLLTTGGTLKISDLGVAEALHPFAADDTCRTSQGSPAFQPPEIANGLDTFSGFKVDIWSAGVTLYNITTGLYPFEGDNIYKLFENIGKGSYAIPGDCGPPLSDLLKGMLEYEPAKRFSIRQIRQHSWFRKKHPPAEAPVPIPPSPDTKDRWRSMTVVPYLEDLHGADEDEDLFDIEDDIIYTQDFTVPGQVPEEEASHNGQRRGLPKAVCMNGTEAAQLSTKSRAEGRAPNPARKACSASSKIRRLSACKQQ

SMILES	assay	setting	quantity	result
Cc1ccc(C(=O)NCc2ccsc2)cc1C#Cc1cn(C(C)C)c2ncnc(N)c12	enzyme activity, inhibitor	1 µM	activity vs control	94%
Cc1cc(NC(=O)c2cccc3cc(-c4cccc5[nH]nc(N)c45)ccc23)ccc1F	enzyme activity, inhibitor	0.1 µM	activity vs control	97%
Cc1c[nH]c2nccc(Oc3c(F)cc(Nc4cc(Cl)nc(N)n4)cc3F)c12	cell-free assay, competition with immobilised ligand	0.1 µM	remaining binding	100%
CCN(CC)CCNC(=O)c1c(C)[nH]c(/C=C2\C(=O)Nc3ccc(F)cc32)c1C	enzyme activity, inhibitor	10 µM	inhibition	3%
Nc1ncnc2occ(-c3ccc(NC(=O)Nc4cc(C(F)(F)F)ccc4F)cc3)c12	cell-free assay, inhibitor	20 µM	remaining signal	99%
FC(F)c1nc2ccccc2n1-c1nc(N2CCOCC2)nc(N2CCOCC2)n1	enzyme activity, inhibitor	10 µM	remaining activity	103%
COc1cc(Nc2cnc(C#N)c(O[C@H](C)CN(C)C)n2)ncc1-c1cnn(C)c1	enzyme activity, inhibitor, radiometric	1 µM	remaining activity	96%
O=C1NC(=O)c2cc(Nc3ccc(F)cc3)c(Nc3ccc(F)cc3)cc21	cell-free assay	0.5 µM	remaining signal	98.2%
Cc1cc(-n2nc(Cc3cc(F)cc(C(F)(F)F)c3)nc2C)ccc1C(N)=O	cell-free assay, competition with immobilised ligand	1 µM	remaining binding	100%
FC(F)(F)Oc1cccc(-c2cnc3ccc(-c4ccncc4)nn23)c1	enzyme activity, inhibitor, radiometric	5 µM	activity vs control	106%
Cn1nc(C(F)(F)F)cc1-c1cnc(N2CCc3cc(S(=O)(=O)Nc4c(F)cc(Cl)cc4F)cc(N4CCCC4=O)c32)nc1	cell-free assay, competition with immobilised ligand	1 µM	remaining binding	100%
O=C1Nc2ccc(Cl)cc2C1=Cc1cc(Cl)c(O)c(Cl)c1	cell-free assay	0.5 µM	remaining signal	93.1%
Cc1ccc(Nc2nccc(N(C)c3ccc4c(C)n(C)nc4c3)n2)cc1S(N)(=O)=O	enzyme activity, inhibitor	0.3 µM	inhibition	-6%
CN(c1ccnc(CNc2nc(Nc3ccc4c(c3)CC(=O)N4)ncc2C(F)(F)F)n1)S(C)(=O)=O	cell-free assay, competition with immobilised ligand	1 µM	remaining binding	72%
O=C(Nc1cnn(-c2csc(C(=O)NC3COC3)c2)c1)Nc1c(F)cccc1Cl	enzyme activity, inhibitor	5 µM	remaining activity	94.7%
CCS(=O)(=O)c1cc2cc(C[C@](O)(CC(C)(C)c3ccc(F)cc3C(N)=O)C(F)(F)F)[nH]c2cn1	cell-free assay, competition with immobilised ligand	1 µM	remaining binding	100%
Cc1ccc(C(=O)Nc2ccc(CN3CCN(C)CC3)c(C(F)(F)F)c2)cc1C#Cc1cnc2cccnn12	enzyme activity, inhibitor	23.5 nM	remaining activity	96%
